{
  "source": "ChEMBL document CHEMBL5715959",
  "about": "“Inhibition of histone methyltransferase EZH2 in Schistosoma mansoni in vitro by GSK343 reduces egg laying and decreases the expression of genes implicated in DNA replication and noncoding RNA metabolism” (2018)",
  "key": {"Schistosoma mansoni [1]": {"test_system": "Schistosoma mansoni", "assay": "Antischistosomal activity against adult male Schistosoma mansoni assessed as presence of deep chasms between the dorsal tubercles at 20 uM incubated for 48 hrs by scanning electron microscopy analysis", "format": "functional, organism-based", "outline": "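Adult couples were taken by perfusion into supplemented RPMI, one couple per well, and adapted 2 h at 37°C, 5% CO2. They were exposed to 20 μM GSK343 or 0.1% DMSO for 24 and 48 h. Fixation used modified Karnovsky with osmium post-fix, followed by ethanol dehydration, critical-point drying, gold sputtering and scanning electron microscopy of tegument surfaces.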"}, "Schistosoma mansoni [2]": {"test_system": "Schistosoma mansoni", "assay": "Antischistosomal activity against juvenile Schistosoma mansoni assessed as destroyed oral sucker at 20 to 50 uM incubated for 48 hrs by scanning electron microscopy analysis", "format": "functional, organism-based", "conditions": "in the assay text read “at 50 uM” for “at 20 to 50 uM”", "outline": "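Juvenile worms recovered by perfusion, five per well in supplemented RPMI (10% FBS, antibiotics, 37°C, 5% CO2), 2 h adaptation, then exposed 48 h to compound or 0.1% DMSO. Fixed in modified Karnovsky reagent (pH 7.4), washed in cacodylate buffer, post-fixed 1 h in 1% osmium tetroxide, ethanol-dehydrated, critical-point dried, gold-sputtered and imaged by scanning electron microscopy.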"}, "Schistosoma mansoni [3]": {"test_system": "Schistosoma mansoni", "assay": "Antischistosomal activity against Schistosoma mansoni assessed as loss of spines at 20 uM incubated for 24 hrs by scanning electron microscopy analysis", "format": "functional, organism-based", "outline": "(§1)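 Newly transformed schistosomula were held 16 h in M169 with 2% FBS, serotonin, hypoxanthine, hydrocortisone, triiodothyronine and antibiotics at 37°C, 5% CO2, at 2,000 per well. They were then exposed to 20 μM GSK343 or 0.1% DMSO for 24 and 48 h. Fixation was modified Karnovsky (pH 7.4) with 1% osmium post-fix, then ethanol dehydration, critical-point drying, gold coating and SEM. Lengths came from three experiments, each with 20 schistosomula.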"}, "Schistosoma mansoni [4]": {"test_system": "Schistosoma mansoni", "assay": "Antischistosomal activity against Schistosoma mansoni assessed as increased length of schistosomula at 20 uM incubated for 24 to 48 hrs by scanning electron microscopy analysis", "format": "functional", "conditions": "time 24-48 hrs", "outline": "as §1"}, "Schistosoma mansoni [5]": {"test_system": "Schistosoma mansoni", "assay": "Cytotoxicity against Schistosoma mansoni assessed as reduction in total ATP content at 20 uM incubated for 2 days by CellTiter-Glo Luminescent assay relative to control", "format": "functional", "design": "scale not given: the % may be the effect or the level left", "conditions": "time 2 day", "outline": "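Newly transformed schistosomula pre-cultured 16 h in M169 with 2% FBS, serotonin, hypoxanthine, hydrocortisone, triiodothyronine and antibiotics at 37°C, 5% CO2, then 100–120 per well exposed up to 5 days to compound or 0.1% DMSO. ATP in intact larvae read by luminescence, expressed as % of vehicle; three replicate experiments, two-way ANOVA.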"}, "Schistosoma mansoni [6]": {"test_system": "Schistosoma mansoni", "assay": "Antischistosomal activity against Schistosoma mansoni assessed as increased H3K27ac level in schistosomula at 20 uM incubated for 48 hrs by Western blotting analysis", "format": "functional, organism-based", "outline": "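About 10,000 schistosomula were treated 48 h with 20 μM GSK343 or vehicle, then sonicated in Triton X-100 lysis buffer with PMSF and protease inhibitors. Supernatant nuclear extract (BCA-quantified, 10 μg) was run on 15% SDS-PAGE and blotted to nitrocellulose. Blots were probed with mark-specific monoclonal antibodies, then IRDye secondaries; infrared imaging was used and signals were normalized to total H3. t-test.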"}, "Schistosoma mansoni [7]": {"test_system": "Schistosoma mansoni", "assay": "Antischistosomal activity against adult Schistosoma mansoni assessed as increased H3K4me3 level at 20 uM incubated for 48 hrs by Western blotting analysis", "format": "functional, organism-based", "outline": "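Fifty adult worm pairs were treated 48 h with 20 μM GSK343 or vehicle in supplemented RPMI/10% FBS, then lysed in Triton buffer. Nuclear pellets were acid-extracted overnight in 0.25 M HCl at 4°C and histones were TCA-concentrated. 10 μg went on 15% SDS-PAGE and nitrocellulose, probed with anti-H3K27me3, K9ac, K27ac or K4me3, then IRDye secondaries; infrared densitometry was normalized to anti-H3. Three biological replicates; t-test.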"}, "Schistosoma mansoni [8]": {"test_system": "Schistosoma mansoni", "assay": "Antischistosomal activity against female Schistosoma mansoni assessed as down-regulated Tyrosinase 1 mRNA level at 20 uM incubated for 48 hrs by RT-qPCR analysis", "format": "functional, organism-based", "outline": "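Schistosomula (supplemented M169) or adult worms (supplemented RPMI) were treated 48 h with 20 μM GSK343 or 0.1% DMSO at 37°C, 5% CO2. qPCR normalizer genes were chosen from RNA-seq data as those with TPM >1 and a treated/control ratio of 0.9–1.1 that were not differentially expressed. Relative expression was calculated by comparative Ct; significance by t-test.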"}, "Schistosoma mansoni [9]": {"test_system": "Schistosoma mansoni", "assay": "Cytotoxicity against Schistosoma mansoni assessed as decrease in viability at 20 uM incubated for 2 days relative to control", "conditions": "time 2 day"}},
  "note": "The source made the active and inactive calls. The calls are words filed in the database; no cut-off is given here.",
  "data": [
    {"smiles": "CCCc1cc(C)[nH]c(=O)c1CNC(=O)c1cc(-c2ccnc(N3CCN(C)CC3)c2)cc2c1cnn2C(C)C", "values": [
      {"measurement": "Activity", "setting": "Schistosoma mansoni [1]", "result": "Active"},
      {"measurement": "Activity", "setting": "Schistosoma mansoni [2]", "result": "Active"},
      {"measurement": "Activity", "setting": "Schistosoma mansoni [3]", "result": "Active"},
      {"measurement": "fold change (FC)", "setting": "Schistosoma mansoni [4]", "result": 1.1},
      {"measurement": "Activity", "setting": "Schistosoma mansoni [5]", "result": 40, "unit": "%"},
      {"measurement": "Activity", "setting": "Schistosoma mansoni [6]", "result": "Active"},
      {"measurement": "Activity", "setting": "Schistosoma mansoni [7]", "result": "Active"},
      {"measurement": "Activity", "setting": "Schistosoma mansoni [8]", "result": "Active"},
      {"measurement": "Activity", "setting": "Schistosoma mansoni [9]", "result": "<20", "unit": "%"}
    ]}
  ]
}
